Test results published in ChEMBL document CHEMBL2029242 (J Med Chem, 2012).

Legend:
Mus musculus [1] = assay: Inhibition of BRAF V600E mutant-mediated MEK phosphorylation in human COLO205 cells xenografted in athymic nude mouse at 55 mg/kg, po after 10 hrs; format: functional; settings: COLO 205, 10 h
Procedure, shortened: (§1)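 Mice bearing Colo-205 xenografts got one oral dose in 22% HPβCD; vehicle controls were run. Tumors were collected at time points over 24 h and lysed. pMEK and total MEK in the lysates were measured by immunoblotting and ELISA, and pMEK was normalized to total MEK.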

[2] = Clearance in beagle dog at 1 mg/kg, iv and 10 mg/kg, po; format: ADME, organism-based, Canis lupus familiaris; settings: in vivo
Procedure, shortened: (§2)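 Single-dose PK. Rats: male Sprague−Dawley, jugular-catheterized, 1 mg/kg iv in 3:1 PEG400/water (n = 2) and 10 mg/kg po in Pharmatek #6 (n = 3). Female athymic nude mice: 100 mg/kg po in Pharmatek #6 (n = 3). Beagle dogs and male cynomolgus monkeys (n = 3): crossover, 1 mg/kg iv and 10 mg/kg po in 22% HPβCD, overnight fast. Plasma LC-MS/MS to 24 h; noncompartmental parameters, mean ± SD.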

Liver microsomes = assay: Intrinsic clearance in human liver microsomes; format: ADME, Microsome
Procedure, shortened: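 Pooled liver microsomes (0.5 mg/mL) were premixed with 0.1 M phosphate buffer pH 7.4, 6.5 mM MgCl2 and test compound (1 μM final, 0.2% DMSO). NADPH (1 mM) started the reaction at 37 °C, in duplicate. Minus-NADPH and testosterone controls were included. Aliquots were taken at 0, 5, 15, 30 and 60 min and quenched in acetonitrile containing internal standard.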

[3] = Oral bioavailability in Sprague-Dawley rat at 10 mg/kg; format: ADME, organism-based; settings: in vivo
Procedure, shortened: (§3)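 Male Sprague-Dawley rats (250–350 g, jugular-catheterized) received a single dose either iv at 1 mg/kg in 3:1 PEG400/water (n = 2) or po at 10 mg/kg in Pharmatek #6 (n = 3). Plasma was sampled at 5 min (iv only), 15 and 30 min, and 1, 2, 4, 6 and 24 h. Samples were analyzed by LC-MS/MS after acetonitrile precipitation. Parameters came from noncompartmental linear-trapezoidal analysis of individual animals.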

COLO 205 = assay: Cytotoxicity against human COLO205 cells expressing BRAF V600E mutant after 72 hrs by cell titer blue assay; format: functional, cell-based; settings: COLO 205, 72 h
Procedure, shortened: (§4)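 Cells were grown in ATCC-recommended media and kept overnight in 0.5% serum. They were then exposed to compound for 72 h, and Cell Titer Blue was added for 3 h. EC50 came from fluorometric concentration−response curves, run in duplicate and repeated at least once.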

[4] = Clearance in Sprague-Dawley rat at 1 mg/kg, iv and 10 mg/kg, po; format: ADME, organism-based; settings: in vivo; procedure, shortened: as §2
[5] = biological target: Phosphatidylinositol 4,5-bisphosphate 3-kinase catalytic subunit alpha isoform (Homo sapiens, UniProt P42336); assay: Inhibition of PIK3-CA in human HEK293 cells after 1 hr by competition binding assay; format: cell-based
Phosphatidylinositol 4,5-bisphosphate 3-kinase catalytic subunit alpha isoform, sequence (P42336 whole entry, canonical isoform): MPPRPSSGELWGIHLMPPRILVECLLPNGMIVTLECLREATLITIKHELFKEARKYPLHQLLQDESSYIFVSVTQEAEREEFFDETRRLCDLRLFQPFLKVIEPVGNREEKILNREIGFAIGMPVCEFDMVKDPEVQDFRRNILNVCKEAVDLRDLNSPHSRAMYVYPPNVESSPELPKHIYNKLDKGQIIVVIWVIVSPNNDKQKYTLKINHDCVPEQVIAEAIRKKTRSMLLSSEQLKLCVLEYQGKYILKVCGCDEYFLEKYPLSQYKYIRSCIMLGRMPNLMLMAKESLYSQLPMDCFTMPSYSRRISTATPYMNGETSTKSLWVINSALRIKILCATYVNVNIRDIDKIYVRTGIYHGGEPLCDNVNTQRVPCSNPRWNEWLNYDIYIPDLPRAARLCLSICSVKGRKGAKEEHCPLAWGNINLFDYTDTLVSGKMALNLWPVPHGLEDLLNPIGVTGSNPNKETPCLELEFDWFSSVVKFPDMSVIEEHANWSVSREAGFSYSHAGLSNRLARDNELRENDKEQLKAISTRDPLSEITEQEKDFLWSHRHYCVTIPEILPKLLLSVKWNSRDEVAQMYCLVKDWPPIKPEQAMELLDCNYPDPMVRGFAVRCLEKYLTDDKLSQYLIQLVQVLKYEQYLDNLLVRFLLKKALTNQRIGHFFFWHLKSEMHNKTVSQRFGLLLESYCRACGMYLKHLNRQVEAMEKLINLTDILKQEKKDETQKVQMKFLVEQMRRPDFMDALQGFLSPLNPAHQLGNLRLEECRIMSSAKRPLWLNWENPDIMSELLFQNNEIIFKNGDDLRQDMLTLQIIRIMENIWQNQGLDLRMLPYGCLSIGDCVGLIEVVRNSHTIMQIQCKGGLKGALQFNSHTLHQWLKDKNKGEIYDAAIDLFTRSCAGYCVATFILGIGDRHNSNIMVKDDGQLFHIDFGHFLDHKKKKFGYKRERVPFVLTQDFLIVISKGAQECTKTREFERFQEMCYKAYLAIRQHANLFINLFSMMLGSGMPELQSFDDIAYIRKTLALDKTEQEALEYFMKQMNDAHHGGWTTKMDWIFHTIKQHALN
Procedure, shortened: (§5)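 Unbound kinase was captured on immobilized affinity ligand and quantified by qPCR. Kd came from eleven serial 3-fold dilutions, as the mean of duplicates.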

[6] = biological target: Hepatocyte growth factor receptor (Homo sapiens, UniProt P08581); assay: Inhibition of cMET in human HEK293 cells after 1 hr by competition binding assay; format: cell-based
Hepatocyte growth factor receptor, sequence (P08581 whole entry): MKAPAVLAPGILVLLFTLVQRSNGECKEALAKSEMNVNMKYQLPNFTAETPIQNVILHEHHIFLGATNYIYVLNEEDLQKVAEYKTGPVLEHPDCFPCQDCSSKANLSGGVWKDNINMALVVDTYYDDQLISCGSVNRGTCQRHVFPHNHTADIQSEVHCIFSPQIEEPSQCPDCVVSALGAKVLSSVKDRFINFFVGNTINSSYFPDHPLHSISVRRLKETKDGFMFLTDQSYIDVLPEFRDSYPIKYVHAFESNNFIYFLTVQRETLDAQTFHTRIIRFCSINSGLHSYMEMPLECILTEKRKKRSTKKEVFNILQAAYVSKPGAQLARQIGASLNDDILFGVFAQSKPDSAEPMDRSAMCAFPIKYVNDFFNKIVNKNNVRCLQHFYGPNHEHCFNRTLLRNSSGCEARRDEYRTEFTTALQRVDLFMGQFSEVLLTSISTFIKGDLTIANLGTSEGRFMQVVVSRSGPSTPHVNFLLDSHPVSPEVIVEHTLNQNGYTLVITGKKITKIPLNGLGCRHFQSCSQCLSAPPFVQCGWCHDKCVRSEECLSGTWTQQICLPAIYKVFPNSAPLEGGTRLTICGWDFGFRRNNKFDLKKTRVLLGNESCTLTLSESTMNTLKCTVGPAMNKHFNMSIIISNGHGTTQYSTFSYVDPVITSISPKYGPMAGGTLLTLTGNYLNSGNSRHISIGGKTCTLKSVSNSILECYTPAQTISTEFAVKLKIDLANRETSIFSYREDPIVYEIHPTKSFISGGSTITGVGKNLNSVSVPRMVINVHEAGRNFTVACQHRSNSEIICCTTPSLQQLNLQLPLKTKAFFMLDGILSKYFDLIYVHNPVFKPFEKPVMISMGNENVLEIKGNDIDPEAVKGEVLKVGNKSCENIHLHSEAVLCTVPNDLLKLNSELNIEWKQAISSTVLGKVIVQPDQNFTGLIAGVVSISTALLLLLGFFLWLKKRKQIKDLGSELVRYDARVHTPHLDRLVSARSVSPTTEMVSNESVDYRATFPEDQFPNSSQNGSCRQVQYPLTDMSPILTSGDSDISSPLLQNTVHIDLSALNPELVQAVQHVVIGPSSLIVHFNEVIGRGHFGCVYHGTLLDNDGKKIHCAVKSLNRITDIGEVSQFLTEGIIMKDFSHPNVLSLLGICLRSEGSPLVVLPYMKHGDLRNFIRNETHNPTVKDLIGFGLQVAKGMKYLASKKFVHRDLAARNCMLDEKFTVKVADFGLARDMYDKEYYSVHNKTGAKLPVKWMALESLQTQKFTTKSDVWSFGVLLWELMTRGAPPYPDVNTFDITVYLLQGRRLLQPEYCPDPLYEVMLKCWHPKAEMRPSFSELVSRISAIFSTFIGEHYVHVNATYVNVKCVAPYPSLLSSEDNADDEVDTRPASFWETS
Procedure, shortened: (§6)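 KINOMEscan competition binding. Binding reactions ran at rt for 1 h. Unbound kinase was captured on an immobilized affinity ligand and quantified by qPCR. Each kinase was tested individually.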

[7] = Cmax in Cynomolgus monkey at 10 mg/kg, po; format: ADME, organism-based, Macaca fascicularis; set-up: dose 10 mg/kg, route oral; settings: in vivo; procedure, shortened: as §2
[8] = biological target: RAF proto-oncogene serine/threonine-protein kinase (Homo sapiens, UniProt P04049); assay: Inhibition of CRAF in human HEK293 cells after 1 hr by competition binding assay; format: cell-based
Procedure, shortened: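 KINOMEscan competition binding. Binding reactions run at rt for 1 h. Kinase not bound to compound is captured on an immobilized affinity ligand and quantified by qPCR.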

Cytochrome P450 1A2 = Cytochrome P450 1A2 (Homo sapiens, UniProt P05177); assay: Inhibition of human CYP1A2; format: ADME
Cytochrome P450 1A2, sequence (P05177 whole entry, canonical isoform): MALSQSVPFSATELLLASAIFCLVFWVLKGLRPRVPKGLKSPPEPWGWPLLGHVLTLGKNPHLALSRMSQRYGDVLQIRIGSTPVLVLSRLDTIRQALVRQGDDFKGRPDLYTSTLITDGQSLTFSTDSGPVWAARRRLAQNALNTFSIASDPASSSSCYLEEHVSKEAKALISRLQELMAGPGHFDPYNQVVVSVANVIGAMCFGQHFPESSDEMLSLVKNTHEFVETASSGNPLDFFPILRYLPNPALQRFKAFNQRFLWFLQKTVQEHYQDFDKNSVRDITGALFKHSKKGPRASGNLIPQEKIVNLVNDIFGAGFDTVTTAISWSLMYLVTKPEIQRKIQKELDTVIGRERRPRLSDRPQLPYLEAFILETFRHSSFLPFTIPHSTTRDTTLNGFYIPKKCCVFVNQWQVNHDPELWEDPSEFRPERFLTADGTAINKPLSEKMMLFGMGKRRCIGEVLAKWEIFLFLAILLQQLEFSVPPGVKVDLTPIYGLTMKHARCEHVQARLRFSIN
Procedure, shortened: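 Pooled human liver microsomes (0.25 mg/mL) with NADPH (1 mM) and five pooled probe substrates (testosterone, diclofenac, dextromethorphan, mephenytoin, phenacetin). Test compound ran at eight concentrations, 0.31−40 μM, 20 min at 37 °C, with pooled control inhibitors in parallel. Isoform-specific metabolites were measured by LC-MS/MS.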

[9] = Oral bioavailability in beagle dog at 10 mg/kg; format: ADME, organism-based, Canis lupus familiaris; settings: in vivo
Procedure, shortened: (§7)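 Male non-naive cynomolgus monkeys (2.6–3.4 kg) and beagle dogs (10.3–11.9 kg), n = 3 each, were dosed in a crossover design with a ≥7-day washout. Doses were 10 mg/kg by nasogastric gavage and 1 mg/kg as a saphenous iv bolus, both free base in 22% HPβCD. Animals were fasted overnight until about 4 h post dose. Femoral plasma was sampled from predose to 24 h and analyzed by LC-MS/MS. Parameters came from noncompartmental analysis; mean ± SD reported.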

[10] = Volume of distribution in Sprague-Dawley rat at 1 mg/kg, iv and 10 mg/kg, po; format: ADME, organism-based; settings: in vivo; procedure, shortened: as §3
[11] = biological target: Tyrosine-protein kinase JAK3 (Homo sapiens, UniProt P52333); assay: Inhibition of JAK3 in human HEK293 cells after 1 hr by competition binding assay; format: cell-based; procedure, shortened: as §5
[12] = Clearance in Cynomolgus monkey at 1 mg/kg, iv and 10 mg/kg, po; format: ADME, organism-based, Macaca fascicularis; settings: in vivo; procedure, shortened: as §2
[13] = biological target: Tyrosine-protein kinase JAK2 (Homo sapiens, UniProt O60674); assay: Inhibition of JAK2 in human HEK293 cells after 1 hr by competition binding assay; format: cell-based; procedure, shortened: as §5
Tyrosine-protein kinase JAK2, sequence (O60674 whole entry): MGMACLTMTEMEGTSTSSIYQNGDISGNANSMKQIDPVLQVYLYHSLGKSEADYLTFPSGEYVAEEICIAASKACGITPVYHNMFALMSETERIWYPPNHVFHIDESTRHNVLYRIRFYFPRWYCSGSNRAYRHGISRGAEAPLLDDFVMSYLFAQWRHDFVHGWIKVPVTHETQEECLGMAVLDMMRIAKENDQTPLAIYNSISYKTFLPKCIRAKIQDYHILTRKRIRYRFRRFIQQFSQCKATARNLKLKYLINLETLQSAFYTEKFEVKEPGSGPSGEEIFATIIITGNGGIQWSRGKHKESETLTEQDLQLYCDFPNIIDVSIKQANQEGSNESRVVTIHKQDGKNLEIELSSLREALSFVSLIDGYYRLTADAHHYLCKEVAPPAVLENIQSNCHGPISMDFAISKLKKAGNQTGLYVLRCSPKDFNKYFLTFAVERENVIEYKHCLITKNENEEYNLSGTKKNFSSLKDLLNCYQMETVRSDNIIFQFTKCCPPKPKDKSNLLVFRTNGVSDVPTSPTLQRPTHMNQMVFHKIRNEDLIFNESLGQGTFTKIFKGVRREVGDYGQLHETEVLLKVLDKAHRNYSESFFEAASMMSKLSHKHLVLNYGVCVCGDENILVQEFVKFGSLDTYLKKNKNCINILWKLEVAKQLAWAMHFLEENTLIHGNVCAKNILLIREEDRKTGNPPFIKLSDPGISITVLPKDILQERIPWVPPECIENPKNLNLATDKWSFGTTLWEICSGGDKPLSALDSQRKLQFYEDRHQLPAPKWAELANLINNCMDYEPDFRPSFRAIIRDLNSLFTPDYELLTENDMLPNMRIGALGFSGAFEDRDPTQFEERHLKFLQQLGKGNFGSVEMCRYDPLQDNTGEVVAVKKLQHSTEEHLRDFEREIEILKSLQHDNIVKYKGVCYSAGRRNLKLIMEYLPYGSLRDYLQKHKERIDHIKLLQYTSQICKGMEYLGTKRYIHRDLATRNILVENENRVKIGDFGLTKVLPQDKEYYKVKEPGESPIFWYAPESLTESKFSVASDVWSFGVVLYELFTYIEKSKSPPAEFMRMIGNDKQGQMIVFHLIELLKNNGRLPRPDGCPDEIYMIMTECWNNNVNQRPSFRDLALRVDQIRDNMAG

PC-3 = assay: Cytotoxicity against human PC3 cells expressing wild type BRAF after 72 hrs by cell titer blue assay; format: functional, cell-based; settings: PC-3, 72 h; procedure, shortened: as §4
[14] = biological target: Dual specificity mitogen-activated protein kinase kinase 2 (Homo sapiens, UniProt P36507); assay: Inhibition of MEK2 in human HEK293 cells after 1 hr by competition binding assay; format: cell-based; procedure, shortened: as §6
[15] = biological target: Dual specificity mitogen-activated protein kinase kinase 1 (Homo sapiens, UniProt Q02750); assay: Inhibition of MEK1 in human HEK293 cells after 1 hr by competition binding assay; format: cell-based; procedure, shortened: as §6
Dual specificity mitogen-activated protein kinase kinase 1, sequence (Q02750 whole entry): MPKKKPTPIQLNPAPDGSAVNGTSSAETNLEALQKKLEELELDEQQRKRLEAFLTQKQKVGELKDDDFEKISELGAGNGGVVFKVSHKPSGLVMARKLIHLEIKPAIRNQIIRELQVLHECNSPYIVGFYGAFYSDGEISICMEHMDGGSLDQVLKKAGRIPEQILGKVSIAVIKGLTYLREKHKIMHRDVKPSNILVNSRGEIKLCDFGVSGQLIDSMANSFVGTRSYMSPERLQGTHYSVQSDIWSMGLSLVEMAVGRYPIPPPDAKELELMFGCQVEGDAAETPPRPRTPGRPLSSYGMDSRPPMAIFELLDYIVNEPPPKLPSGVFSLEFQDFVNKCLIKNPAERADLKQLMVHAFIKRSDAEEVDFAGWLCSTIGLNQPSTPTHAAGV

[16] = Tmax in Cynomolgus monkey at 10 mg/kg, po; format: ADME, organism-based, Macaca fascicularis; set-up: dose 10 mg/kg, route oral; settings: in vivo; procedure, shortened: as §7
A-375 = assay: Cytotoxicity against human A375 cells expressing BRAF V600E mutant after 72 hrs by cell titer blue assay; format: functional, cell-based; settings: A-375, 72 h; procedure, shortened: as §4
Mus musculus [17] = assay: Inhibition of BRAF V600E mutant-mediated MEK phosphorylation in human COLO205 cells xenografted in athymic nude mouse at 55 mg/kg, po after 2 hrs; format: functional; settings: COLO 205, 2 h; procedure, shortened: as §1
Aurora kinase A = Aurora kinase A (Homo sapiens, UniProt O14965); assay: Inhibition of Aurora A in human HEK293 cells after 1 hr by competition binding assay; format: cell-based; procedure, shortened: as §6
Aurora kinase A, sequence (O14965 whole entry): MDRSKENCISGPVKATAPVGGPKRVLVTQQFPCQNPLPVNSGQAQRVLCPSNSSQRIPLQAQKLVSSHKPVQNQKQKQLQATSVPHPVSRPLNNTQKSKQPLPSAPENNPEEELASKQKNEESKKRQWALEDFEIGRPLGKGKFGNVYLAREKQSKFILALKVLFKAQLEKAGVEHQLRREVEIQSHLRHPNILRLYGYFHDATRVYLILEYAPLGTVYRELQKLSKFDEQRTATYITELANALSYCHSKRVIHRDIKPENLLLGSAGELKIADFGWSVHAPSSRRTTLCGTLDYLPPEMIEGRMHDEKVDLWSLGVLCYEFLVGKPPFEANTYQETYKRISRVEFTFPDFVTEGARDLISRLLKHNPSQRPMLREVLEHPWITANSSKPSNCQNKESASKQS

[18] = AUC (infinity) in Cynomolgus monkey at 10 mg/kg, po; format: ADME, organism-based, Macaca fascicularis; set-up: dose 10 mg/kg, route oral, time infinity; settings: plasma; procedure, shortened: as §2

clearance [2]: 5 mL/min/kg
CLH (Liver microsomes): < 23 µL/min/mg
bioavailability [3]: 94%
clearance [4]: 3.4 mL/min/kg
Kd [5]: > 10 µM
Kd [6]: 0.513 µM
Cmax [7]: 4.3 µM
Kd [8]: 0.039 µM
IC50 (Cytochrome P450 1A2): > 10 µM
bioavailability [9]: 100%
Vd [10]: 1.6 L/kg
Kd [11]: > 10 µM
clearance [12]: 6.7 mL/min/kg
Kd [13]: 4.7 µM
Kd [14]: 8.3 µM
Kd [15]: 7.1 µM
Tmax [16]: 4 h
Kd (Aurora kinase A): > 10 µM
AUC(0-inf) [18]: 92.2 µM·h
SMILES: COc1cc2ncnc(Oc3cccc(NC(=O)Nc4cc(C(C)(C)C(F)(F)F)on4)c3)c2cc1OC [CEP-32496]
inhibition in vivo at 55 mg/kg (Mus musculus [1]): 57%
EC50 (COLO 205): 0.036 µM
EC50 (PC-3): 6.26 µM
IC50 (A-375): 0.078 µM
inhibition in vivo at 55 mg/kg (Mus musculus [17]): 75%
